What was measured:
[1] = Cytotoxicity against human TE1 cells assessed as growth inhibition after 72 hrs by CCK8 assay; type: functional, cell-based, TE-1; settings: Homo sapiens, TE-1, 72 h; read-out: IC50
Outline: (§1)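 Exponentially growing cells were trypsinized and seeded at 2 × 10^4 cells/mL (100 µL/well). After 24 h, medium was replaced with compound at 0.5–256 µM (twofold steps). Plates were incubated 72 h at 37 °C, 5% CO2, then with CCK-8 for 4 h. A450 was read. Three independent runs; IC50 given as mean and SD.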

[2] = Cytotoxicity against human MCF7 cells assessed as growth inhibition after 72 hrs by CCK8 assay; type: functional, cell-based; settings: Homo sapiens, MCF7, 72 h; read-out: IC50; outline: as §1
[3] = Cytotoxicity against human SW780 cells assessed as growth inhibition after 72 hrs by CCK8 assay; type: functional, cell-based; settings: Homo sapiens, SW780, 72 h; read-out: IC50; outline: as §1
[4] = Cytotoxicity against human MGC803 cells assessed as growth inhibition after 72 hrs by CCK8 assay; type: functional, cell-based, MGC-803; settings: Homo sapiens, MGC-803, 72 h; read-out: IC50; outline: as §1
[5] = Cytotoxicity against human HL-7702 cells assessed as growth inhibition after 72 hrs by CCK8 assay; type: toxicity, cell-based, L02; settings: human, HL-7702 cells; outline: as §1
[6] = Cytotoxicity against human GES-1 cells assessed as growth inhibition after 72 hrs by CCK8 assay; type: toxicity, cell-based, GES1; settings: human, GES-1 cells; outline: as §1

SMILES: O=c1[nH]cc(F)c(=O)[nH]1 [FLUOROURACIL]
- IC50 [1]: 17.3 µM
- IC50 [2]: 13.2 µM
- IC50 [3]: 6.99 µM
- IC50 [4]: 10.6 µM
- IC50 at 72 h [5]: 12.8 µM
- IC50 at 72 h [6]: 13.8 µM

SMILES: O=C1C(=O)N(Cc2cn(CC(=O)N3CCOCC3)nn2)c2c(Cl)ccc(Cl)c21
- IC50 [1]: 119 µM
- IC50 [2]: 146 µM
- IC50 [3]: 113 µM
- IC50 [4]: 51.7 µM
- IC50 at 72 h [5]: > 128 µM
- IC50 at 72 h [6]: > 128 µM

SMILES: O=C(Cn1cc(CN2C(=O)C(=O)c3c(Cl)ccc(Cl)c32)nn1)Nc1ccccc1
- IC50 [1]: 30.6 µM
- IC50 [2]: 38.5 µM
- IC50 [3]: 27 µM
- IC50 [4]: 17.5 µM
- IC50 at 72 h [5]: 24.9 µM
- IC50 at 72 h [6]: 24.9 µM

SMILES: O=C(Cn1cc(CN2C(=O)C(=O)c3c(Cl)ccc(Cl)c32)nn1)NC1CCCCC1
- IC50 [1]: 25.2 µM
- IC50 [2]: 51.8 µM
- IC50 [3]: 93.3 µM
- IC50 [4]: 17.4 µM
- IC50 at 72 h [5]: 83.9 µM
- IC50 at 72 h [6]: 47.4 µM
